Bioassay records as filed in PubChem BioAssay.
Only a selection was taken, and hits are over-represented in it overall.
T cruzi growth-1 – T. cruzi proliferation inhibition. T. cruzi beta-gal in NIH3T3, GalScreen luminescence, 90 h. inhibition, % at 8.34 µM. 5.9% of 77,000 active. AID 624255;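 active = mean inhibition above about 93%, with at least 55% of replicates each passing it, limit read from the data, passing the limit was not always enough; inconclusive = only one of those two conditions holds; inactive = neither condition holds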
IDH1 mut inh – blocks human IDH1 R132H reductase activity. inhibition, % at 10 µM. 0.18% of 70,000 active. diaphorase/resazurin fluorescence, 60 min. O75874; in the data active = inhibition above about 34%; inconclusive = no clear call, values can overlap the other calls; inactive = below about 11%
Target sequence (O75874 whole entry R132H): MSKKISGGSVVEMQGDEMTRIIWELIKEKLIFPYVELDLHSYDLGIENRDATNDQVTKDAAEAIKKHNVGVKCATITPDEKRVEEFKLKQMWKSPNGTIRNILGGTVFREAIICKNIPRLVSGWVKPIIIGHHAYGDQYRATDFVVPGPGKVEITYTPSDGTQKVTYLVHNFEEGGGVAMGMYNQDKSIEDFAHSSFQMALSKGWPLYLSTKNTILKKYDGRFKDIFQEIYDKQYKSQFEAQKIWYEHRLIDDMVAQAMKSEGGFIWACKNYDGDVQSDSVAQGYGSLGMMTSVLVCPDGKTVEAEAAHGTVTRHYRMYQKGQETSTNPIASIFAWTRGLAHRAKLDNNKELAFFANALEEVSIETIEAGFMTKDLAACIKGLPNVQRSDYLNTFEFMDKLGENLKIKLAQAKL
GASC1 inh – inhibitors of human demethylase GASC-1 KDM4C. 0.15% of 96,000 active. inhibition, % at 12.5 µM. GST-KDM4C 2-372, H3K9me3 peptide, LANCE TR-FRET. Q9H3R0. AID 720574;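 active = mean replicate inhibition above about 25%, with at least 55% of replicates also reaching it, limit read from the data, passing the limit was not always enough; inconclusive = only one of those two conditions met; inactive = neither condition met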
Target sequence (Q9H3R0 2-372 limits assumed): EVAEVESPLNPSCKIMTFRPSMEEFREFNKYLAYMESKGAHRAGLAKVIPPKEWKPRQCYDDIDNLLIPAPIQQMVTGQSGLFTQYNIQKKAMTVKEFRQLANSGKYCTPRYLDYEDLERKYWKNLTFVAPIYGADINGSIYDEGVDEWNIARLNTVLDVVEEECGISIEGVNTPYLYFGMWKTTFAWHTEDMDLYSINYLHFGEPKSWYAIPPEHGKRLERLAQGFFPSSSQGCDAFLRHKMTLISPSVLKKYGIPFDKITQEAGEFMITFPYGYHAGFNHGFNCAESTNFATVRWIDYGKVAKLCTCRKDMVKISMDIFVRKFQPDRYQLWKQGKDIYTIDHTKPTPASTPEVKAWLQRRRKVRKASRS
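Compound: one test concentration per compound; Material: GST-GASC-1 enzyme fragment 2-372; Amount: GASC-1 enzyme at 10 nM final in reaction; Also added: H3K9me3 peptide substrate, Fe(II), 2-oxoglutarate; Technique: LANCE TR-FRET; Times: 30 min demethylation and 1 h detection at room temperature.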
T cruzi growth-2 – inhibitors of T. cruzi proliferation; T. cruzi beta-gal in NIH3T3, GalScreen luminescence, 90 h; AID 651739; inhibition, % at 8.35 µM; shares compounds with T cruzi growth-1; 72% of 5,600 active;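 active = mean replicate inhibition above about 95% and at least 55% of replicates individually reaching it, limit read from the data; inconclusive = only one of the two criteria is met; inactive = neither criterion is met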
T cruzi growth-3 – inhibitors of T. cruzi proliferation | shares compounds with T cruzi growth-1 | T. cruzi beta-gal in NIH3T3, GalScreen luminescence, 90 h | inhibition, % at 2.09 µM | 21% of 5,600 active | AID 651740;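 active = mean inhibition above about 95%, with at least 55% of replicates also reaching it, limit read from the data; inconclusive = meets just one of the two conditions; inactive = meets neither condition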
NIH3T3 tox – kills mouse NIH/3T3 fibroblasts; shares compounds with T cruzi growth-1; NIH/3T3 viability, CellTiter-Glo ATP luminescence, 90 h; cytotoxicity (signal decrease), % at 8.35 µM; 14% of 5,600 active; AID 651742;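 active = mean signal decrease across replicates above about 35% based on untreated-well scatter, with enough replicates individually passing, limit read from the data; inconclusive = no rule stated though some were filed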
NIH3T3 tox 2 – cytotoxicity in mouse NIH/3T3 fibroblasts. 56% of 5,600 active. shares compounds with T cruzi growth-1. NIH/3T3 viability, CellTiter-Glo ATP luminescence, 90 h. inhibition, % at 24.9 µM;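 active = mean loss of cell viability signal at or above a set limit, and enough replicates individually reaching it; inconclusive = meets only the mean limit or only the replicate share; inactive = meets neither condition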
Of the large screens only hits and unclear results are named; the others gave an inactive call (follow-up assays come after a bar, where shown).

Nc1cc(N)nc(SCC(=O)c2ccc(F)cc2)n1	none (no result: T cruzi growth-1, GASC1 inh)
C[C@H]1CCCCO[C@H](CN(C)C(=O)c2ccncc2)[C@@H](C)CN([C@@H](C)CO)C(=O)c2cc(NC(=O)c3ccncc3)ccc2O1	none (no result: IDH1 mut inh)
Cc1cc(OCC(=O)NCc2ccccn2)c(C)cc1Br	none (no result: T cruzi growth-1, GASC1 inh)
CC(C)CC#Cc1ccc([C@H]2[C@H]3CN(C(=O)c4ccc5c(c4)OCO5)CCCCN3[C@H]2CO)cc1	T cruzi growth-1 113 (no result: IDH1 mut inh) | T cruzi growth-2 101 | T cruzi growth-3 inactive | NIH3T3 tox inactive | NIH3T3 tox 2 104
COc1ccccc1NC(=O)N[C@H]1CC[C@@H](CCn2cc(-c3ccccc3OC)nn2)O[C@@H]1CO	T cruzi growth-1 137 | T cruzi growth-2 inactive | T cruzi growth-3 inactive | NIH3T3 tox inactive | NIH3T3 tox 2 inactive
C[C@@H]1CN([C@H](C)CO)S(=O)(=O)c2ccc(C#Cc3ccccc3F)cc2O[C@@H]1CN(C)C(=O)Cc1ccccc1	T cruzi growth-1 121 (no result: GASC1 inh) | T cruzi growth-2 97 | T cruzi growth-3 99 | NIH3T3 tox inactive | NIH3T3 tox 2 102
Cc1ccc(S(=O)(=O)Nc2ccc3c(c2)C(=O)N([C@H](C)CO)C[C@@H](C)[C@H](CN(C)S(=O)(=O)c2ccc(Cl)cc2)OCCCC[C@@H](C)O3)cc1	none
C[C@@H]1CCCCO[C@@H](CN(C)S(=O)(=O)c2ccc(F)cc2)[C@@H](C)CN([C@@H](C)CO)C(=O)c2cc(NC(=O)Nc3ccc(C(F)(F)F)cc3)ccc2O1	none (no result: IDH1 mut inh)
COc1ccccc1-c1cn(CC[C@H]2CC[C@@H](NC(=O)c3cnccn3)[C@@H](CO)O2)nn1	none
Cc1ccc(S(=O)(=O)N(C)C[C@@H]2Oc3cc(C#Cc4ccncc4)ccc3S(=O)(=O)N([C@@H](C)CO)C[C@@H]2C)cc1	none
C[C@@H]1CN([C@@H](C)CO)C(=O)c2cc(NC(=O)Cc3ccccc3)ccc2O[C@@H]1CN(C)Cc1ccc(Cl)c(Cl)c1	T cruzi growth-1 104.5 | T cruzi growth-2 97.8 | T cruzi growth-3 inactive | NIH3T3 tox inactive | NIH3T3 tox 2 95.8
C[C@H](CO)N1C[C@H](C)[C@@H](CN(C)C(=O)Cc2ccccc2)Oc2ncc(C#Cc3ccccc3F)cc2C1=O	T cruzi growth-1 96.0 | T cruzi growth-2 108.4 | T cruzi growth-3 inactive | NIH3T3 tox inactive | NIH3T3 tox 2 94.1
O=C(CSc1nc2sc3c(c2c(=O)n1C1CCCCC1)CCCC3)Nc1ccccc1	none (no result: T cruzi growth-1, GASC1 inh)
C[C@@H]1CN([C@@H](C)CO)C(=O)Cc2cc(NS(=O)(=O)c3ccc(F)cc3)ccc2O[C@H]1CN(C)CC1CCCCC1	T cruzi growth-1 106.4 | T cruzi growth-2 111.7 | T cruzi growth-3 inactive | NIH3T3 tox inactive | NIH3T3 tox 2 103.5
O=C(CN1C(=O)c2cccc3cccc1c23)NCc1ccco1	none (no result: T cruzi growth-1, GASC1 inh)
CCC(=O)N1CC[C@H]2[C@H](CO)Nc3ccc(C#Cc4ccc(OC)cc4)cc3[C@H]21	none (no result: T cruzi growth-1, IDH1 mut inh)
C[C@H](CO)N1C[C@H](C)[C@H](CN(C)S(=O)(=O)c2cccs2)Oc2c(NC(=O)Nc3ccc(F)cc3)cccc2C1=O	none
COCC(=O)N1CC[C@@H]2[C@H]1c1cc(-c3cccc(F)c3)ccc1N(C)[C@H]2CO	T cruzi growth-1 102 (no result: IDH1 mut inh) | T cruzi growth-2 107 | T cruzi growth-3 inactive | NIH3T3 tox inactive | NIH3T3 tox 2 inactive
COC(=O)C[C@@H]1CC[C@@H]2[C@@H](COc3ccc(NS(=O)(=O)c4cccc(F)c4)cc3C(=O)N2C)O1	none (no result: IDH1 mut inh)
CC(NS(=O)(=O)c1ccc(Cl)cc1)C(=O)Nc1cccc(Br)c1 (centres undefined)	none (no result: T cruzi growth-1, GASC1 inh)
COc1cccc(CN(C)C[C@H]2OCc3ccccc3-c3ccccc3C(=O)N([C@@H](C)CO)C[C@H]2C)c1	T cruzi growth-1 inconclusive | T cruzi growth-2 inactive | T cruzi growth-3 inactive | NIH3T3 tox inactive | NIH3T3 tox 2 inactive
O=C(NCCc1c[nH]c2ccccc12)NC1CCCCC1	none (no result: T cruzi growth-1, GASC1 inh)
C[C@H](CO)N1C[C@H](C)[C@H](CN(C)C(=O)C2CCCCC2)OCCCC[C@H](C)Oc2ccc(NC(=O)Nc3ccc(C(F)(F)F)cc3)cc2C1=O	none (no result: IDH1 mut inh)
COc1cccc(S(=O)(=O)N(C)C[C@H]2OCc3ccccc3-c3ccccc3C(=O)N([C@H](C)CO)C[C@@H]2C)c1	T cruzi growth-1 inconclusive | T cruzi growth-2 inactive | T cruzi growth-3 inactive | NIH3T3 tox inactive | NIH3T3 tox 2 inactive
Cc1ccc(Cl)cc1NC(=O)C(C)NS(=O)(=O)c1ccc(Br)cc1 (centres undefined)	none (no result: T cruzi growth-1, GASC1 inh)
COc1ccc(C)cc1NC(=O)CN(C1CCCCC1)S(=O)(=O)c1ccc(Cl)cc1	none (no result: T cruzi growth-1, GASC1 inh)
COc1ccc(C#Cc2ccc3c(c2)O[C@@H](CN(C)C)[C@@H](C)CN([C@@H](C)CO)S3(=O)=O)cc1	none
C[C@@H]1CN([C@@H](C)CO)C(=O)c2cc(NC(=O)Nc3ccc(C(F)(F)F)cc3)ccc2O[C@@H](C)CCCCO[C@H]1CN(C)C(=O)C1CCCCC1	T cruzi growth-1 119 (no result: IDH1 mut inh) | T cruzi growth-2 108 | T cruzi growth-3 111 | NIH3T3 tox inactive | NIH3T3 tox 2 inactive
C[C@@H]1CN([C@@H](C)CO)C(=O)c2cccc(NC(=O)Nc3ccc(C(F)(F)F)cc3)c2O[C@@H]1CN(C)Cc1ccc(Oc2ccccc2)cc1	T cruzi growth-1 124 (no result: IDH1 mut inh, GASC1 inh) | T cruzi growth-2 inactive | T cruzi growth-3 111 | NIH3T3 tox 60 | NIH3T3 tox 2 105
O=C(CN1CCOCC1)N1CCCCN2[C@H](CO)[C@@H](c3ccc(/C=C/c4ccccc4)cc3)[C@H]2C1	none (no result: IDH1 mut inh)
Cc1ccccc1/C=N/NC(=O)c1ccccn1	none (no result: T cruzi growth-1, GASC1 inh)
Cc1ccc(-c2ccc3c(c2)O[C@H](CN(C)C(=O)Nc2ccc(F)cc2)[C@H](C)CN([C@H](C)CO)S3(=O)=O)cc1	T cruzi growth-1 121.7 (no result: IDH1 mut inh) | T cruzi growth-2 109.8 | T cruzi growth-3 inactive | NIH3T3 tox inactive | NIH3T3 tox 2 66.5
C[C@@H]1CN([C@@H](C)CO)C(=O)c2cc(NC(=O)Nc3ccc4c(c3)OCO4)ccc2O[C@@H](C)CCCCO[C@H]1CN(C)Cc1ccc2c(c1)OCO2	none (no result: IDH1 mut inh)
C[C@H](CO)N1C[C@H](C)[C@@H](CN(C)Cc2ccc(C(F)(F)F)cc2)Oc2ccc(NC(=O)Nc3ccccc3)cc2C1=O	none (no result: IDH1 mut inh)
OC[C@@H]1[C@H](c2ccc(C#Cc3ccccc3)cc2)[C@@H]2CN(CC3CCOCC3)CCCCN12	T cruzi growth-1 104 (no result: IDH1 mut inh) | T cruzi growth-2 106 | T cruzi growth-3 inactive | NIH3T3 tox inactive | NIH3T3 tox 2 103
C[C@H](CO)N1C[C@H](C)[C@H](CN(C)C(=O)Nc2ccc3c(c2)OCO3)Oc2ncc(C#CC(C)(C)O)cc2C1=O	none
C[C@H](CO)N1C[C@H](C)[C@@H](CN(C)S(C)(=O)=O)OCCCC[C@H](C)Oc2ccc(NC(=O)c3ccccc3)cc2C1=O	none
CC(C)CC#Cc1ccc2c(c1)O[C@H](CN(C)S(=O)(=O)c1ccc(F)cc1)[C@H](C)CN([C@@H](C)CO)S2(=O)=O	none (no result: T cruzi growth-1)
COc1cccc(NC(=O)N(C)C[C@@H]2Oc3cc(C#Cc4ccc(F)cc4)ccc3S(=O)(=O)N([C@H](C)CO)C[C@H]2C)c1	T cruzi growth-1 103.1 (no result: IDH1 mut inh) | T cruzi growth-2 97.7 | T cruzi growth-3 inactive | NIH3T3 tox inactive | NIH3T3 tox 2 55.1
O=S(=O)(c1ccccc1)N1CCCCN2[C@H](CO)[C@H](c3ccc(C#Cc4ccccc4)cc3)[C@H]2C1	none (no result: IDH1 mut inh)
C[C@@H]1CN([C@@H](C)CO)S(=O)(=O)c2ccc(-c3ccc(C(=O)N(C)C)cc3)cc2O[C@@H]1CN(C)Cc1ccc2c(c1)OCO2	T cruzi growth-1 inconclusive | T cruzi growth-2 inactive | T cruzi growth-3 inactive | NIH3T3 tox inactive | NIH3T3 tox 2 92
CCOc1cc(C)c(Cl)cc1S(=O)(=O)NCc1ccccn1	none (no result: T cruzi growth-1, GASC1 inh)
